Experimental data: ChEMBL document CHEMBL3813612, “Carolignans from the Aerial Parts of Euphorbia sikkimensis and Their Anti-HIV Activity” (J Nat Prod, 2016)

How the values were obtained:
[1] = system: Human immunodeficiency virus 1; test: Antiviral activity against HIV1 NL4-3 infected in human MT4 cells assessed as reduction in viral replication measured on day 3 post infection by luciferase reporter gene assay; type: functional, organism-based
[2] = system: MT4; test: Cytotoxicity against human MT4 cells assessed as reduction in cell viability after 3 days by CytoTox-Glo assay; type: cell-based; settings: mt4, 72 h
In short: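 MT4 cells were cultured with various compound concentrations for 3 days. Viability was read by the CytoTox-Glo assay following the manufacturer's protocol. CC50 is the concentration giving a 50% reduction in cell viability.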

[3] = Selectivity index, ratio of CC50 for human MT4 cells to EC50 for HIV1 NL4-3 infected in human MT4 cells; type: toxicity, cell-based; settings: read-out: Ratio CC50/EC50
[4] = Human immunodeficiency virus 1, NL4-3, MT4, 72 h

| SMILES | EC50 [1, 4] | CC50 ([2]; 72 h) | selectivity ratio [3] | EC50 ([1]; mt4) | CC50 [2] |
| --- | --- | --- | --- | --- | --- |
| COc1cc(/C=C/C(=O)OCCCc2ccc(O[C@@H](COC(=O)/C=C/c3ccc(O)c(OC)c3)[C@H](OC)c3ccc(O)c(OC)c3)c(OC)c2)ccc1O (stereo in doubt; 1a) | 6.3 µM | 21 µM | 3.3 |  |  |
| COc1cc(/C=C/C(=O)OCCCc2ccc(O[C@H](COC(=O)/C=C/c3ccc(O)c(OC)c3)[C@@H](OC)c3ccc(O)c(OC)c3)c(OC)c2)ccc1O (stereo in doubt; 1b) | 5.3 µM | 17 µM | 3.2 |  |  |
| COc1cc(/C=C/C(=O)OCCCc2ccc(O[C@H](COC(=O)/C=C/c3ccc(O)c(OC)c3)[C@@H](OC)c3ccc(O)c(OC)c3)c(OC)c2)ccc1O (stereo in doubt; 2a) |  |  |  | > 10 µM |  |
| CCOC(=O)/C=C/c1ccc(O)c(OC)c1 [ETHYL FERULATE] | > 10 µM |  |  |  | > 10 µM |
| COc1cc(/C=C/C(=O)O)ccc1O [FERULATE] | > 10 µM |  |  |  | > 10 µM |
| Cc1cn([C@H]2C[C@H](N=[N+]=[N-])[C@@H](CO)O2)c(=O)[nH]c1=O [ZIDOVUDINE] |  |  |  |  | > 0.1 µM |
